Bioassay records (PubChem BioAssay)
BAP1 block – inhibitors of BAP1 deubiquitinase, primary screen, biochemical, Ub-AMC fluorescence, kinetic; Ubiquitin carboxyl-terminal hydrolase BAP1 (Homo sapiens), Q92560; recombinant BAP1, Ub-AMC hydrolysis fluorescence kinetic; hits give low values; calls only at 20 µM; 72,000 compounds, 0.48% hits; AID 436, 2006;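 active = activity remaining at or below 50% of control, provided the compound also passes the data quality filters; inactive = the rest, including low values that fail the filters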
Target sequence (Q92560 whole entry, looked up): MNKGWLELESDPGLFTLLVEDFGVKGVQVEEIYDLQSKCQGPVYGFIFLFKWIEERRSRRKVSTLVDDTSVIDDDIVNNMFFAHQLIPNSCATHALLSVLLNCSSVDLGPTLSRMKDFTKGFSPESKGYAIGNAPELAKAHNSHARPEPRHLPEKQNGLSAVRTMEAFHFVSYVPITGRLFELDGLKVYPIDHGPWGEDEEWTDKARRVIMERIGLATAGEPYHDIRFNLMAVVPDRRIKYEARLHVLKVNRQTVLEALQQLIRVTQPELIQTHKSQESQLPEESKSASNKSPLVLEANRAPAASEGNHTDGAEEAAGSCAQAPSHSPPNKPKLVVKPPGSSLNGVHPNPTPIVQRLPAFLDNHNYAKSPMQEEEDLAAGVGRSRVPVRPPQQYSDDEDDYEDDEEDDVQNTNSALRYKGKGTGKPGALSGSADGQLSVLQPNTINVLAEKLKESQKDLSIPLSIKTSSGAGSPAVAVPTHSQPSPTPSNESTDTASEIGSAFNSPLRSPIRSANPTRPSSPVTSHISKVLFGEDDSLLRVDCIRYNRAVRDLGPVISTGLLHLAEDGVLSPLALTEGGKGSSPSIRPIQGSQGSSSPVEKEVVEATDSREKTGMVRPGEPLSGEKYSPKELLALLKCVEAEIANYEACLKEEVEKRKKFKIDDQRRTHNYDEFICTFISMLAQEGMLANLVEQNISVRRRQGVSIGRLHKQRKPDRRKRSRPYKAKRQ
M1 ag – M1 muscarinic receptor agonists, primary screen, CHO-M1 cells, Fluo-4 calcium, agonist mode; AID 626, 2007; B-score at 10 µM; Fluo-4 calcium fluorescence; hits give high values; 64,000 compounds, 3% hits;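 active = fluorescence rise, raw or as B-score row- and column-corrected plate score, outside the 99.7% band of its plate's samples, either direction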
Ecoli WT expand – growth inhibitors of wild-type E. coli, primary screen, strain BW25113, expanded library, OD600 | OD600 absorbance | growth inhibition, % at 100 µM | 98,000 compounds, 0.15% hits | AID 710, 2007;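 active = growth inhibition above about 50% at one test dose, limit read from the data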;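 note: growth measured after 20 h incubation at 37 °C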
M1 antag – antagonists of rat M1 muscarinic receptor. CHO-M1 cells, Fluo-4 calcium, ACh EC80 antagonist mode; hits give low values. 64,000 compounds, 3.4% hits. AID 628, 2007. Muscarinic acetylcholine receptor M1 (Rattus norvegicus), P08482. B-score at 10 µM;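 active = calcium fluorescence response, raw or row-and-column corrected B-score, differing from the plate sample mean either way at a set confidence level, mostly lower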
Ecoli tolC – growth inhibitors of E. coli tolC mutant, primary screen, strain BW25113 ΔtolC::kan, 384-well; OD615; growth inhibition, % at 10 µM (by protocol); 65,000 compounds, 2.2% hits;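 active = growth inhibition at or above a cutoff equal to the mean over every tested compound plus 3 SD, cut at about 60% in these data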;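 note: growth measured after 20 h incubation at 37 °C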
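Material: E. coli BW25113 ΔtolC::kan, tolC deletion mutant strain. Measure: percent growth inhibition. Schedule: 37 °C, 20 h exposure. Doses: single-point testing at 10 µM. Signal: A615 absorbance measurement. Buffer or medium: kanamycin-containing LB broth (50 µg/mL).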
Hsp90 block – tumor Hsp90 inhibitors, primary screen, cell lysate, fluorescence polarization, NCI-N417 lysate; Heat shock protein HSP 90-alpha (Homo sapiens), P07900; Cy3B-geldanamycin FP displacement; inhibition, % at 30 µM; 64,000 compounds, 0.35% hits;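 active = inhibition above 50%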
M1 antag conf – rat M1 muscarinic receptor antagonists, confirmation, CHO cells, Fluo-4 calcium, duplicate; 1,700 compounds, 43% hits; shares compounds with M1 antag; calcium response (max-min fluorescence) at 10 µM; ACh EC80 antagonism; hits give low values;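 active = calcium response below the same-plate mean of wells given acetylcholine alone at its 80%-effect dose, minus 3 SD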
mGluR4 antag – human mGluR4 response to M1 antagonist hits, M1 allosteric modulator project, cell-based, antagonist mode, secondary assay 1; shares compounds with M1 antag; CHO-mGluR4 calcium flux, Fluo-4 fluorescence, glutamate EC80; hits give low values; fluorescence response (max-min) at 10 µM; 1,700 compounds, 0.9% hits; AID 678, 2007;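 active = fluorescence response below the plate's average for near-maximal glutamate wells, less 3 SD of those wells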;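 note: raw unnormalized fluorescence span taken in the window right after glutamate addition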
Large screens that a line does not name were inactive (follow-up assays come after a bar, where shown). This is a sample that favours compounds with a hit; in the whole collection about 5.1% have one here.

COc1ccc(C2=NN(C(=O)c3ccccc3Br)C(c3cccc([N+](=O)[O-])c3)C2)cc1 (stereo not given)	none (no result: M1 ag, Ecoli WT expand, M1 antag, Ecoli tolC, Hsp90 block)
O=C(NC1CCS(=O)(=O)C1)C1CCCCN1S(=O)(=O)c1ccc(Cl)cc1 (stereo not given)	M1 antag -3.4 (no result: BAP1 block, Hsp90 block) | M1 antag conf inactive | mGluR4 antag inactive
O=C(OCCN1CCCCC1)c1ccccc1Cl	M1 antag -2.6 | M1 antag conf inactive | mGluR4 antag inactive
CCn1cc(C(=O)NC2CCC(C)CC2)c(=O)c2cc(S(=O)(=O)N3CCCCC3)ccc21 (stereo not given)	none
CC(=O)c1ccccc1OCCCN1CCCCC1	M1 antag -2.3 | M1 antag conf 356 | mGluR4 antag inactive
CCOC(=O)c1c(-c2ccccc2)oc2ccc(Oc3c([N+](=O)[O-])ncn3C)cc12	none (no result: M1 ag, Ecoli WT expand, M1 antag, Ecoli tolC, Hsp90 block)
COc1cc(NS(=O)(=O)c2ccc(NC(=O)c3ccco3)cc2)nc(OC)n1	M1 antag -2.2 | M1 antag conf inactive | mGluR4 antag inactive
N#Cc1nc(COc2ccc(Br)cc2)oc1N1CCN(Cc2ccccc2)CC1	none (not shown: BAP1 block)
CC(=O)C1CC(CC(N)=O)C1(C)C (stereo not given)	none (no result: M1 ag, Ecoli WT expand, M1 antag, Ecoli tolC, Hsp90 block)
CCCOc1ccc(C(=O)Oc2cccc3cccnc23)cc1	none (no result: M1 ag, Ecoli WT expand, M1 antag, Ecoli tolC, Hsp90 block)
Cc1noc(/C=C/N(C)C)c1S(=O)(=O)N(C)CC(=O)N1CCc2ccccc21	none
COc1ccc(CNC(=O)CN(CC2CCCO2)C(=O)CNS(=O)(=O)c2ccccc2)cc1 (stereo not given)	M1 antag -2.4 | M1 antag conf inactive | mGluR4 antag inactive
COC(=O)C1=C(C)N(C)C(=S)NC1c1ccc(Br)cc1 (stereo not given)	none (no result: M1 ag, Ecoli WT expand, M1 antag, Ecoli tolC, Hsp90 block)
COc1cc2nc(N3CCNCC3)nc(N)c2cc1OC	M1 antag -1.4 | M1 antag conf inactive | mGluR4 antag inactive
O=C1c2ccccc2C(O)N1Cc1ccco1 (stereo not given)	none
Nc1cc(C(=O)O)ccc1NC(=O)c1ccccc1	none (no result: M1 ag, Ecoli WT expand, M1 antag, Ecoli tolC, Hsp90 block)
CCOC(=O)Nc1ccc2c(c1)N(C(=O)N1CCN(C)CC1)c1ccccc1S2	M1 antag -15, Ecoli tolC 65 | M1 antag conf 14 | mGluR4 antag inactive
COc1ccccc1C(=O)NC(C)C(c1cccs1)N1CCOCC1 (stereo not given)	M1 antag -3.5 | M1 antag conf inactive | mGluR4 antag inactive
O=C(C1CCC1)N1CCc2cc(S(=O)(=O)NC3CCCC3)ccc21	M1 antag -15 | M1 antag conf inactive | mGluR4 antag inactive
COc1cccc(OC)c1C(=O)Nc1c2c(nn1-c1cccc(C)c1)CSC2	none (no result: M1 ag, Ecoli WT expand, M1 antag, Ecoli tolC, Hsp90 block)
CC(=O)Nc1ccc(S(=O)(=O)N2CCN(c3nc(NC4CCCC4)c4ccccc4n3)CC2)cc1	M1 antag -2.8 (not shown: BAP1 block) | M1 antag conf 514 | mGluR4 antag inactive
COc1ccc(C(C(=O)OC(C)CN(C)C)c2ccccc2)cc1 (stereo not given)	M1 antag -3 | M1 antag conf 333 | mGluR4 antag inactive
COc1ccc(CN2CCN(c3ccccn3)CC2)cc1OCc1ccccc1	M1 antag -2.7 | M1 antag conf 573 | mGluR4 antag inactive
CCOc1ccc2c(c1)c1nnc(SCC(=O)N3CCCCC3C)nc1n2C (stereo not given)	M1 antag -3.2 | M1 antag conf inactive | mGluR4 antag inactive
CCc1nc(SCC(=O)N2CCN(c3ccccc3)CC2)c2c(=O)n(C)c(=O)n(C)c2n1	none (no result: Ecoli WT expand)
COc1ccc(C(=O)Nc2nc3ccc4nc(SC)sc4c3s2)cc1	none (no result: M1 ag, Ecoli WT expand, M1 antag, Ecoli tolC, Hsp90 block)
CC(C)(C)c1ccccc1OCCN1CCCC1	M1 antag -11 | M1 antag conf 176 | mGluR4 antag inactive
O=C(CN1CCCC(O)C1)N1c2ccccc2Sc2ccc(C(F)(F)F)cc21 (stereo not given)	M1 antag -11 | M1 antag conf 16 | mGluR4 antag inactive
N#Cc1c(NC(=O)c2ccc(S(=O)(=O)N3CCCC3)cc2)sc2c1CCC2	none (no result: M1 ag, Ecoli WT expand, M1 antag, Ecoli tolC, Hsp90 block)
CN1CCc2c(c3c(n2C)CCN(C)[C@@H]3c2cccnc2)[C@H]1c1cccnc1	M1 antag -3.1 | M1 antag conf inactive | mGluR4 antag inactive
CCOC(=O)c1sc2ncnc(NCC(c3cccs3)N(C)C)c2c1C (stereo not given)	M1 antag -3.4 | M1 antag conf 496 | mGluR4 antag inactive
